Experimental data from ChEMBL document CHEMBL1157476, “A novel class of cycloalkano[b]pyridines as potent and orally active opioid receptor-like 1 antagonists with minimal binding affinity to the hERG K+ channel” (J Med Chem, 2008).
Active and inactive are the calls of the source. The calls are words filed in the database; no cut-off is given here.

Key:
Nociceptin receptor [1] = molecular target: T1, Nociceptin receptor (Homo sapiens, UniProt P41146); assay: Displacement of [125I][Tyr14]nociceptin from human ORL1 expressed in CHO cells; type: cell-based
[2] = molecular target: Voltage-gated inwardly rectifying potassium channel KCNH2 (Homo sapiens, UniProt Q12809)
Nociceptin receptor [3] = molecular target: T1, Nociceptin receptor; assay: Antagonist activity at human ORL1 expressed in CHO cells assessed as effect on nociceptin-induced GTPgammaS binding; type: functional, cell-based
Mus musculus [4] = assay: Inhibition of ORL1 agonist-induced hypolocomotion in mouse at 3 mg/kg, sc; type: functional, organism-based; set-up: dose 3 mg/kg
in vivo [5] = details: dog, plasma, iv, 2 mg/kg
Plasma = details: dog, in vivo, iv, 1 mg/kg, 20 min
Canis familiaris [6] = assay: Cardiovascular activity in anesthetized dog assessed as corrected QT interval at 2 mg/kg, iv dosed for 10 mins measured after 20 mins relative to baseline; type: functional, Canis lupus familiaris
In short: (§1)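 Isoflurane-anesthetized dogs (n = 1 or 3) given cumulative iv doses as saline solutions, each infused over 10 min; 2 and 7 mg/kg doses given 20 min after the prior administration. QTc measured at 0, 10 and 20 min after dosing, expressed as percent change from baseline for each dog. Peak plasma levels taken after each dose.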

in vivo [7] = details: dog, plasma, iv, 7 mg/kg
[8] = Bioavailability in Sprague-Dawley rat at 10 mg/kg, iv; type: ADME, organism-based; details: in vivo, po, in the assay text read “po” for “iv”
In short: (§2)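 Fasted Sprague-Dawley rats (n = 3) dosed orally as a solution in water (10 or 3 mg/kg), with matching intravenous arms at 3 or 0.65 mg/kg; F from oral versus IV exposure.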

physchem [9] = assay: physchem
Canis familiaris [10] = assay: Cardiovascular activity in anesthetized dog assessed as corrected QT interval at 1 mg/kg, iv dosed for 10 mins measured after 20 mins relative to baseline; type: functional, Canis lupus familiaris; in short: as §1
[11] = Volume of distribution at steady state in Sprague-Dawley rat at 3 mg/kg, iv; type: ADME, organism-based; set-up: dose 3 mg/kg, route intravenous; details: in vivo, read-out: Vdss
In short: (§3)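 Fasted Sprague-Dawley rats (n = 3) given an intravenous solution in water at 3 or 0.65 mg/kg; plasma pharmacokinetic parameters from the IV arm.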

[12] = Plasma clearance in Sprague-Dawley rat at 3 mg/kg, iv; type: ADME, organism-based; set-up: dose 3 mg/kg, route intravenous; in short: as §3
[13] = Metabolic stability in cryopreserved human hepatocyte after 30 mins; type: ADME, cell-based; details: cryopreserved human hepatocytes, read-out: Stability
In short: (§4)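 Compound incubated 30 min with rat hepatocytes or cryopreserved human hepatocytes; percent parent remaining reported; rat as mean of duplicates, human as mean of three experiments.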

[14] = AUC (0 to infinity) in Sprague-Dawley rat at 3 mg/kg, iv; type: ADME, organism-based; set-up: time infinity, dose 3 mg/kg, route intravenous; details: plasma
In short: (§5)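 Fasted Sprague-Dawley rats (n = 3) received a single intravenous dose. Plasma exposure was expressed as AUC from zero to infinity, in µM·h. The same study also yielded clearance, half-life and steady-state volume of distribution, with oral dosing run in parallel.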

[15] = Half life in Sprague-Dawley rat at 3 mg/kg, iv; type: ADME, organism-based; set-up: dose 3 mg/kg, route intravenous; details: in vivo; in short: as §3
[16] = Metabolic stability in rat hepatocyte after 30 mins; type: ADME, cell-based; details: rat hepatocytes, read-out: Stability; in short: as §4
physchem [17] = details: buffer, pH 7.4
Canis familiaris [18] = assay: Cardiovascular activity in anesthetized dog assessed as corrected QT interval at 7 mg/kg, iv dosed for 10 mins measured after 20 mins relative to baseline; type: functional, Canis lupus familiaris; in short: as §1
in vivo [19] = details: dog, plasma, iv, 1 mg/kg
[20] = Bioavailability in Sprague-Dawley rat at 3 mg/kg, iv; type: ADME, organism-based; details: in vivo, po, in the assay text read “po” for “iv”; in short: as §2
Brain = assay: Drug level in rat brain at 10 mg/kg, po after 1 hrs; type: ADME, organism-based; set-up: dose 10 mg/kg, route oral; details: in vivo
In short: (§6)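 Oral dose 10 mg/kg; plasma and brain collected 1 h after administration and drug concentrations measured, n = 3 per group.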

[21] = Volume of distribution at steady state in Sprague-Dawley rat at 0.65 mg/kg, iv; type: ADME, organism-based; set-up: dose 0.65 mg/kg, route intravenous; details: in vivo, read-out: Vdss; in short: as §3
[22] = Volume of distribution at steady state in Beagle dog at 1 mg/kg, iv; type: ADME, organism-based, Canis lupus familiaris; set-up: dose 1 mg/kg, route intravenous; details: in vivo, read-out: Vdss
In short: (§7)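 Fasted Beagle dogs (n = 3) given 1 mg/kg intravenously; plasma pharmacokinetic parameters derived from the IV arm.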

[23] = Plasma clearance in Beagle dog at 1 mg/kg, iv; type: ADME, organism-based, Canis lupus familiaris; set-up: dose 1 mg/kg, route intravenous; in short: as §7
[24] = Plasma clearance in Sprague-Dawley rat at 0.65 mg/kg, iv; type: ADME, organism-based; set-up: dose 0.65 mg/kg, route intravenous; in short: as §3
[25] = Bioavailability in Beagle dog at 3 mg/kg, po; details: in vivo
[26] = Plasma concentration in rat at 10 mg/kg, po after 1 hrs; type: ADME, organism-based; set-up: dose 10 mg/kg, route oral; in short: as §6
Rattus norvegicus = assay: AUC (0 to infinity) in Sprague-Dawley rat at 0.65 mg/kg, iv; type: ADME, organism-based, Plasma; set-up: time infinity, dose 0.65 mg/kg, route intravenous; details: in vivo; in short: as §5
[27] = Half life in Sprague-Dawley rat at 0.65 mg/kg, iv; type: ADME, organism-based; set-up: dose 0.65 mg/kg, route intravenous; details: in vivo; in short: as §3
[28] = molecular target: Delta-type opioid receptor (Homo sapiens, UniProt P41143); assay: Displacement of [3H][D-Ala2,D-Leu5]enkephalin from human cloned delta opioid receptor expressed in CHO cells; type: cell-based
In short: (§8)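 Radioligand displacement from CHO cells stably expressing cloned human receptors: [3H]diprenorphin for mu, [3H]U-69593 for kappa, [3H][D-Ala2,D-Leu5]enkephalin for delta; IC50; three independent determinations, each in duplicate.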

[29] = AUC (0 to infinity) in Beagle dog at 1 mg/kg, iv; type: ADME, organism-based, Canis lupus familiaris; set-up: time infinity, dose 1 mg/kg, route intravenous; details: plasma; in short: as §7
[30] = Half life in Beagle dog at 1 mg/kg, iv; type: ADME, organism-based, Canis lupus familiaris; set-up: dose 1 mg/kg, route intravenous; details: in vivo; in short: as §7
Mus musculus [31] = assay: Reversal of ORL agonist-induced locomotor activity in CD1 mouse at 10 mg/kg, po after 60 mins; type: functional
In short: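 Mice (n = 6) dosed orally at 10 mg/kg, then given an ORL1 agonist. Locomotor activity counted over 60 min against vehicle control and agonist-only groups. Result expressed as % reversal of the agonist-induced reduction in locomotion.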

Mu-type opioid receptor = Mu-type opioid receptor (Homo sapiens, UniProt P35372); assay: Displacement of [3H]diprenorphin from human cloned mu opioid receptor expressed in CHO cells; type: cell-based; in short: as §8
[32] = molecular target: Kappa-type opioid receptor (Homo sapiens, UniProt P41145); assay: Displacement of [3H]U69593 from human cloned kappa opioid receptor expressed in CHO cells; type: cell-based; in short: as §8
Sequence of Kappa-type opioid receptor (P41145 whole entry): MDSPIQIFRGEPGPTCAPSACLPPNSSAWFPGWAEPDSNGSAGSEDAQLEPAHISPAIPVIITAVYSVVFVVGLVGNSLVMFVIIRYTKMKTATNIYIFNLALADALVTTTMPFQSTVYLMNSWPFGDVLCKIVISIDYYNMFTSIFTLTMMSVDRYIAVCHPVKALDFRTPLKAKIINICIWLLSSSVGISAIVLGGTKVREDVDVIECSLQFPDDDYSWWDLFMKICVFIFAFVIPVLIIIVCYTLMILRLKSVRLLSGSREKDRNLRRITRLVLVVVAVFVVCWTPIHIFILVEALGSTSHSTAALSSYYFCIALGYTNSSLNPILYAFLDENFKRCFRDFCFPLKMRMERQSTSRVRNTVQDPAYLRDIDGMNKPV

Sequence of Voltage-gated inwardly rectifying potassium channel KCNH2 (Q12809 whole entry): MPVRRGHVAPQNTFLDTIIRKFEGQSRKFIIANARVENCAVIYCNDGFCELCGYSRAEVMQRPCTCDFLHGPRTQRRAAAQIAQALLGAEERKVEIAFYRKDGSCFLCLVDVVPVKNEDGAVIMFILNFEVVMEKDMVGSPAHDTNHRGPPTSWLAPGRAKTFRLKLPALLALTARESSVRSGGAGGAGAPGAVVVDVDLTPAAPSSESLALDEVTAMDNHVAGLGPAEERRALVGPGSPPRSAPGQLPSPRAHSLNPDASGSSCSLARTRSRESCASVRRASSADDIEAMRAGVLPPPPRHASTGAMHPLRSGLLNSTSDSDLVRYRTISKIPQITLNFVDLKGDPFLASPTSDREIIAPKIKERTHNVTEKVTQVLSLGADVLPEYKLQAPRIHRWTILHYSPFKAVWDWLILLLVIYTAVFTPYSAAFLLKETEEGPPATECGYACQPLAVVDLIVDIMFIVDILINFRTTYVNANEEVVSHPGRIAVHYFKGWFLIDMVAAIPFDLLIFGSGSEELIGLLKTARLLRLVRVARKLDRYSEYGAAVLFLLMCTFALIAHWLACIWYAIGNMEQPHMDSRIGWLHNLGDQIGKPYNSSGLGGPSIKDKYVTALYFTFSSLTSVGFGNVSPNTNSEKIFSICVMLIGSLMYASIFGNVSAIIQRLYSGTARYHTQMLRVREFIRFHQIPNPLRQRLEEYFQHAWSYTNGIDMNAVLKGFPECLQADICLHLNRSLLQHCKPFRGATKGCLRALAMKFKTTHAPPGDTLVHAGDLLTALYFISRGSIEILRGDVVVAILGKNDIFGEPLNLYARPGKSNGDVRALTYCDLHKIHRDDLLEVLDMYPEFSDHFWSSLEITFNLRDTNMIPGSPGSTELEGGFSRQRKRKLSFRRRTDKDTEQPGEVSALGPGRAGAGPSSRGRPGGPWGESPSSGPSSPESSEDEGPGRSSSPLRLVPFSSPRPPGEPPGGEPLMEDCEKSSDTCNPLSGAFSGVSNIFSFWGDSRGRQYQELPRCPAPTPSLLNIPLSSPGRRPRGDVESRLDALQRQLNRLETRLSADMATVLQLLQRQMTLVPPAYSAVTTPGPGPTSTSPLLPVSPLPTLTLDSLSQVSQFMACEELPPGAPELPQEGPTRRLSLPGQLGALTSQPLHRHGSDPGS
T1 sequence (P41146 whole entry): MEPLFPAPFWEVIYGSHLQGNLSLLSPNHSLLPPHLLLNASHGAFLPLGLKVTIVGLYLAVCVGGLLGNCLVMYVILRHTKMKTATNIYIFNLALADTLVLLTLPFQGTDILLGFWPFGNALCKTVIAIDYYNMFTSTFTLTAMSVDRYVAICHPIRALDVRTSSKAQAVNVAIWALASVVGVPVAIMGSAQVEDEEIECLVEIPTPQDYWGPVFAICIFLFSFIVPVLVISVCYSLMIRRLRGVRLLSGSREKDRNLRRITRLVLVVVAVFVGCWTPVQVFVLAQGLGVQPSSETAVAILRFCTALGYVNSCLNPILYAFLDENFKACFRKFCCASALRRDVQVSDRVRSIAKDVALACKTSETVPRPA
Sequence of Mu-type opioid receptor (P35372 whole entry): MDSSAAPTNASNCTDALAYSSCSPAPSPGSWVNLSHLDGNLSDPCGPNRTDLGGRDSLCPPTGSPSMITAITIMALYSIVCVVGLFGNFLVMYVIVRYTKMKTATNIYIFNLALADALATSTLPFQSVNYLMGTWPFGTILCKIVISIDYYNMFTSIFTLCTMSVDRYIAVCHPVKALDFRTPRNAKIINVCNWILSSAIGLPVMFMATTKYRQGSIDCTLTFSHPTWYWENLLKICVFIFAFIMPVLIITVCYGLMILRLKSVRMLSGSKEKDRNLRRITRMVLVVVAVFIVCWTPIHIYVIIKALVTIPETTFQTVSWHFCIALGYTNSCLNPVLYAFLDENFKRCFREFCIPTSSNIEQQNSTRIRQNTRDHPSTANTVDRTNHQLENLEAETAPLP
Sequence of Delta-type opioid receptor (P41143 whole entry): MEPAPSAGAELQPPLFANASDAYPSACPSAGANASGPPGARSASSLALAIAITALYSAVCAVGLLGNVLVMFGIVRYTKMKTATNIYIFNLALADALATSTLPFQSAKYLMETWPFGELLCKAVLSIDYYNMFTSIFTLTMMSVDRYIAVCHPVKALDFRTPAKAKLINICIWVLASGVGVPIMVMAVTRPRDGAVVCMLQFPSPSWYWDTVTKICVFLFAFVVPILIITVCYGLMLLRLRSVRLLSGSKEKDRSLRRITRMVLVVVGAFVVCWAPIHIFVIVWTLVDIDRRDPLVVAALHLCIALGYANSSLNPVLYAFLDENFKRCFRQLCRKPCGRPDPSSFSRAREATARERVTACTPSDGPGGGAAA

With Cc1ccccc1C1CCN(C[C@@H]2CCc3cccnc3C(C)(O)C2)CC1 (stereo in doubt; form 1) the Ki (Nociceptin receptor [1]) was 24 nM.

O[C@H]1C[C@H](CN2CCC(c3ccccc3)CC2)CCc2cccnc21 showed a Ki (Nociceptin receptor [1]) of 30 nM and an IC50 [2] of 11000 nM.

Compound O[C@H]1C[C@H](CN2CCC(c3ccccc3Cl)CC2)CCc2cccnc21 has an IC50 (Nociceptin receptor [3]) of 27 nM, a Ki (Nociceptin receptor [1]) of 1.1 nM and an IC50 [2] of 1500 nM.

For Cc1ccccc1C1CCN(C[C@@H]2CCc3c(C)cccc3[C@@H](O)C2)CC1 (relative stereo), the Activity (Mus musculus [4]) was “inactive”.

Cc1ccccc1[C@@H]1CCN(C[C@@H]2CCc3cccnc3[C@@H](O)C2)C[C@H]1O gave a concentration at 20 min (in vivo [5]) of 4.9 µM, a PPB (Plasma) of 62% and an Activity (Canis familiaris [6]) of 0.2%. For the same compound, the concentration at 20 min (in vivo [7]) was 17.9 µM, the bioavailability [8] was 11% and the pKa (physchem [9]) was 7.8. It also gave an Activity (Canis familiaris [10]) of 0.2%, a Vd [11] of 6.3 L/kg and a clearance [12] of 91 mL/min/kg. For the same compound, the remaining at 0.5 h [13] was 62%, the AUC(0-inf) [14] was 1.6 µM·h and the half-life [15] was 0.9 h. For the same compound, the remaining at 0.5 h [16] was 6%, the logD (physchem [17]) was 2.2 and the Activity (Canis familiaris [18]) was 2%. For the same compound, the concentration at 20 min (in vivo [19]) was 2.26 µM.

Compound Cc1ccccc1C1CCN(C[C@@H]2CCc3cccnc3C(=O)C2)CC1 has a logD (physchem [17]) of 1.3 and a Ki (Nociceptin receptor [1]) of 49 nM.

With O[C@H]1C[C@H](CN2CC[C@H](c3ccc(F)cc3Cl)[C@@H](O)C2)Cc2cccnc21 the concentration at 20 min (in vivo [5]) was 8.3 µM, the bioavailability [20] was 13% and the PPB (Plasma) was 57%. The Activity (Canis familiaris [6]) was 0.9%, the Drug uptake (Brain) was 0.172 nmol/g and the concentration at 20 min (in vivo [7]) was 29.8 µM. It also gave a Vd [21] of 3.9 L/kg, a Vd [22] of 10.6 L/kg and a clearance [23] of 19 mL/min/kg. For the same compound, the pKa (physchem [9]) was 7.4, the Activity (Canis familiaris [10]) was 1.1% and the clearance [24] was 47 mL/min/kg. The bioavailability [25] was 39%, the concentration at 1 h [26] was 0.03 µM and the AUC (Rattus norvegicus) was 0.59 µM·h. The half-life [27] was 1.2 h, the remaining at 0.5 h [13] was 93% and the IC50 [28] was > 10000 nM. The AUC(0-inf) [29] was 2 µM·h, the half-life [30] was 13.5 h and the Activity (Mus musculus [31]) was 89%. It also gave a remaining at 0.5 h [16] of 30%, a logD (physchem [17]) of 2.3 and an Activity (Canis familiaris [18]) of 2%. The concentration at 20 min (in vivo [19]) was 3.48 µM, the IC50 (Mu-type opioid receptor) was > 10000 nM and the IC50 [32] was > 10000 nM.

In the case of Cc1cc(F)ccc1[C@H]1CCN(C[C@@H]2Cc3cccnc3[C@@H](O)C2)C[C@@H]1O, the logD (physchem [17]) is reported as 1.9 and the Ki (Nociceptin receptor [1]) is reported as 21 nM.

With O[C@H]1C[C@H](CN2CCC(c3c(Cl)cccc3Cl)CC2)CCc2cccnc21 the IC50 (Nociceptin receptor [3]) was 1.6 nM, the logD (physchem [17]) was > 4 and the Ki (Nociceptin receptor [1]) was 0.47 nM. For the same compound, the IC50 [2] was 940 nM.

In the case of Cc1ccccc1[C@@H]1CCN(C[C@@H]2CCc3cccnc3[C@@H](O)C2)C[C@H]1C, the IC50 (Nociceptin receptor [3]) is reported as 5.7 nM, the logD (physchem [17]) is reported as 3 and the Ki (Nociceptin receptor [1]) is reported as 3.5 nM.

Compound Cc1ccccc1C1CCN(C[C@@H]2CCc3cccnc3C(C)(O)C2)CC1 (stereo in doubt; form 2) has a logD (physchem [17]) of 2.9 and a Ki (Nociceptin receptor [1]) of 17 nM.

With O[C@H]1C[C@H](CN2CC[C@H](c3ccc(F)cc3Cl)[C@@H](O)C2)CCc2cccnc21 the IC50 (Nociceptin receptor [3]) was 5 nM and the Ki (Nociceptin receptor [1]) was 4.4 nM.

For Cc1ccccc1[C@@H]1CCN(C[C@@H]2CCc3cccnc3[C@@H](O)C2)C[C@H]1CO, the Activity (Canis familiaris [6]) was 0.1%, the Activity (Canis familiaris [10]) was -0.1% and the Activity (Canis familiaris [18]) was 11.3%.

For Cc1ccccc1C1CCN(C[C@@H]2Cc3cccnc3[C@@H](O)C2)CC1, the logD (physchem [17]) was 2, the Ki (Nociceptin receptor [1]) was 11 nM and the IC50 [2] was > 50000 nM.

In the case of Cc1ccccc1[C@H]1CCN(C[C@@H]2Cc3cccnc3[C@@H](O)C2)C[C@@H]1O, the Ki (Nociceptin receptor [1]) is reported as 51 nM and the IC50 [2] is reported as > 50000 nM.

Compound Cc1ccccc1C1CCN(C[C@@H]2CCc3cccnc3C3(C2)OCCO3)CC1 has a logD (physchem [17]) of 3.1 and a Ki (Nociceptin receptor [1]) of 25 nM.
